The results in this text go back to ChEMBL document CHEMBL1143913, “Pyrimidinone-peptoid hybrid molecules with distinct effects on molecular chaperone function and cell proliferation” (Bioorg Med Chem, 2008).

Test [1] has as its system SK-BR-3. The test is described as follows: Antiproliferative activity against human SK-BR3 cells after 96 hrs by MTS assay. The class given is functional. The conditions noted are these: SK-BR-3, 96 h. The gist of the method: (§1)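 Cells were kept in exponential growth in DMEM with 10% FBS, 1% penicillin and 1% glutamine, seeded at 4,000 per well and grown 48 h, with a time-zero plate counted. They were then exposed for 72 h to DMSO (1 v/v) or a concentration range in quadruplicate. Cell number was read by MTS/N-methylphenazine methylsulfate absorbance at 490 minus 630 nm. GI50 is relative to DMSO over the 72 h or 96 h period, and values above 50 µM are given as >50.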
On the technique in general: Formazan colour is commonly taken as a measure of viable cells.

For test [2], the system named is Saccharomyces cerevisiae. The test is described as follows: Inhibition of yeast Hsp70 ATPase assessed as ATP hydrolysis relative to control. The gist of the method: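 Purified yeast Hsp70 (Ssa1p) was pre-bound to ATP and run as a single-turnover assay, so that only the hydrolysis step is measured. Compound (300 µM) or DMSO was added at 0 s, and that time was set to zero. Results from multiple experiments were averaged, kinetics were fitted, and the value is the fold change in hydrolysis versus DMSO.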

The subject of test [3] is MCF7. The test is described as follows: Antiproliferative activity against human MCF7 cells after 96 hrs by MTS assay. It counts as functional. The conditions noted are these: MCF7, 96 h. The gist of the method: as §1
Test [4] deals with Saccharomyces cerevisiae. As to the kind of experiment: Inhibition of SV40 T antigen-stimulated Hsp70 ATPase in yeast assessed as ATP hydrolysis relative to control. In outline: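 Yeast Ssa1p was pre-bound to ATP and run as a single-turnover assay with purified SV40 TAg (0.4 µM). Compound (300 µM) or DMSO was added at 60 s, and that time was set to zero. Runs were averaged over multiple experiments, kinetics were fitted, and the value is the fold change in TAg-stimulated ATP hydrolysis versus DMSO.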

The test system of test [5] is HT-29. The test is described as follows: Antiproliferative activity against human HT29 cells after 96 hrs by MTS assay. It counts as functional. The conditions noted are these: HT-29, 96 h. In outline: as §1
The nature of test [6]: Binding affinity to Hsp70.
Test [7] in a line: Binding affinity to Hsp90.

The GI50 is the concentration giving 50% growth inhibition. Lower therefore signals more potent growth inhibition. In the case of `CCCCCCN(C(=O)CCCCCN1C(=O)NC(C2CC2)C(C(=O)OCc2ccccc2)=C1C)C(C(=O)NCCCC)c1ccc(OCC(=O)OC)c(C(=O)OC)c1` (stereo not drawn), the GI50 was 6.2 µM in test [1], 6.3 µM in test [3] and 5.3 µM in test [5]. In addition, the values for the Fold change in test [2] and in test [4] were 1.2 and -2.6, respectively.

As a reminder, the Kd is the constant that tells how readily two partners part at equilibrium. Regarding `N=C(N)NCCCCCCC(=O)NC(O)C(=O)NCCCCNCCCN` (stereo not drawn) [GUSPERIMUS], the Kd in test [6] and in test [7] was 4 µM throughout.

Take `CCCCCCN(C(=O)CCCCCN1C(=O)NC(c2ccc(-c3ccccc3)cc2)C(C(=O)OCc2ccccc2)=C1C)C(C(=O)NCCCC)c1ccc(OCC(=O)OC)c(C(=O)OC)c1` (stereo not drawn): the GI50 was 27 µM in test [1], 14.7 µM in test [3] and above 50 µM in test [5]. For the same compound, the EC50 in test [1] (read-out: ED50 (the source's name)) is 8 µM. Further, the Fold change in test [2] is 1.7; in test [4], -2.

Consider `CCCCCCN(C(=O)CCCCCN1C(=O)NC(c2ccccc2)C(C(=O)OCc2ccccc2)=C1C)C(C(=O)NCCCC)c1ccc(OCC(=O)OC)c(C(=O)OC)c1` (stereo not drawn), for which the GI50 in test [1] is 6.5 µM; in test [3], 2.4 µM; in test [5] it was 4.8 µM. For the same compound, the values for the Fold change in test [2] and in test [4] were 1.1 and -1.1, respectively.

As for `CCCCNC(=O)C(c1ccc(OCC(=O)OC)c(C(=O)OC)c1)N(CCOC)C(=O)CCCCCN1C(=O)NC(c2ccc(-c3ccccc3)cc2)C(C(=O)OCc2ccccc2)=C1C` (stereo not drawn), the values for the concentration for 50% growth inhibition (GI50) in test [1], in test [3] and in test [5] were 8.8 µM, 7.8 µM and 3.1 µM, respectively. Moreover, the results for the Fold change in test [2] and in test [4] were 1.5 and -1.8, respectively.

With `CC(C)(C)NC(=O)C(c1ccc(I)cc1)N(CCN1CCOCC1)C(=O)CCCNC(=O)c1ccccc1` (stereo not drawn), the GI50 in test [1], in test [3] and in test [5] was above 50 µM each time. Moreover, the Fold change was 1.1 in test [2] and -2 in test [4].

In test [1], `CCCCNC(=O)C(c1ccc(OCC(=O)OC)c(C(=O)OC)c1)N(CCc1ccccc1)C(=O)CCCCCN1C(=O)NC(c2ccc(-c3ccccc3)cc2)C(C(=O)OCc2ccccc2)=C1C` (stereo not drawn) displayed a GI50 of 32 µM. Also, the figures for the Fold change in test [2] and in test [4] were 12.3 and 1.3, respectively.

`CCCCNC(=O)C(c1ccc(OCC(=O)OC)c(C(=O)OC)c1)N(Cc1ccccn1)C(=O)CCCCCN1C(=O)NC(c2ccc(-c3ccccc3)cc2)C(C(=O)OCc2ccccc2)=C1C` (stereo not drawn): the GI50 in test [1] was 7.1 µM. Further, the Fold change was 1 in test [2] and -1.1 in test [4].

As for `CC1=C(C(=O)OCc2ccccc2)C(c2ccc(C(F)(F)F)cc2)NC(=O)N1CCCCCC(=O)O` (stereo not drawn), in test [1], the GI50 was above 50 µM. The Fold change was 1.2 in test [2] and 1.1 in test [4].

For `CCCCNC(=O)C(c1ccc(-c2ccccc2)cc1)N(CCN1CCOCC1)C(=O)CCCCCN1C(=O)NC(c2ccc([N+](=O)[O-])cc2)C(C(=O)OCc2ccccc2)=C1C` (stereo not drawn), the GI50 in test [1] is above 50 µM. Further, the results for the Fold change in test [2] and in test [4] were 2.3 and -5, respectively.

In test [1], `CCCCCCN(C(=O)CCCCCN1C(=O)NC(c2ccc(-c3ccccc3)cc2)C(C(=O)OCc2ccccc2)=C1C)C(C(=O)NCCCC)c1ccc(O)cc1` (stereo not drawn) showed a GI50 above 50 µM. In addition, the Fold change in test [2] was 11.8; in test [4], 9.2.
